Results from ChEMBL document CHEMBL5154634, “A Modular Synthetic Route Involving N-Aryl-2-nitrosoaniline Intermediates Leads to a New Series of 3-Substituted Halogenated Phenazine Antibacterial Agents” (J Med Chem, 2021).
Values after ≈ are worked out from the molar mass of the structure shown. Active and inactive are the calls of the source. No cut-off for these calls is given here.

Tests used:
Staphylococcus aureus [1] = assay: Antibacterial activity against methicillin-resistant Staphylococcus aureus 147 assessed as bacterial growth inhibition; format: functional
Staphylococcus aureus [2] = assay: Antibiofilm activity against methicillin-resistant Staphylococcus aureus BAA-1707 biofilms assessed as reduction of viable biofilm cells at MBEC measured by CBD assay; format: functional
How it was run: (§1)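 After the Calgary biofilm device assay, treated and untreated pegs were removed, sonicated 30 min in PBS and plated for CFU per peg. Log10 reduction of viable biofilm cells at the MBEC determined by comparison with untreated pegs. At least three independent experiments.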

Staphylococcus aureus [3] = assay: Antibiofilm activity against methicillin-resistant Staphylococcus aureus BAA-1707 biofilms assessed as biofilm eradication incubated for 24 hrs followed by incubation for 24 hrs in fresh medium by Calgary biofilm device assay; format: functional
How it was run: (§2)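 Calgary biofilm device. Mid-log culture diluted 1000-fold in TSB with 0.5% glucose; biofilms grown on pegs 24 h at 37 °C. Pegs washed and challenged with twofold compound dilutions for 24 h at 37 °C, then moved to fresh medium for 24 h. MBEC is the lowest concentration leaving wells non-turbid. At least three independent experiments.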

Staphylococcus aureus [4] = assay: Antibacterial activity against methicillin-resistant Staphylococcus aureus 156 assessed as bacterial growth inhibition; format: functional
[5] = test system: Staphylococcus epidermidis; assay: Antibiofilm activity against methicillin-resistant Staphylococcus epidermidis ATCC 35984 biofilms assessed as biofilm eradication incubated for 24 hrs followed by incubation for 24 hrs in fresh medium by Calgary biofilm device assay; format: functional; how it was run: as §2
Enterococcus faecium [6] = assay: Antibiofilm activity against methicillin-resistant vancomycin-resistant Enterococcus faecium ATCC 700221 biofilms assessed as biofilm eradication incubated for 24 hrs followed by incubation for 24 hrs in fresh medium by Calgary biofilm device assay; format: functional; how it was run: as §2
Enterococcus faecalis [7] = assay: Bactericidal activity against […] Enterococcus faecalis OG1RF ATCC 47077 planktonic cells assessed as planktonic eradication incubated for 24 hrs followed by incubation for overnight in fresh medium by Calgary biofilm device assay; format: functional
How it was run: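 Calgary biofilm device in BHI. Biofilms grown 24 h at 37 °C and challenged 24 h with twofold compound dilutions. Challenge medium subcultured 1:10 into fresh BHI overnight at 37 °C. MBC is the concentration with no turbidity. At least three independent experiments.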

Enterococcus faecalis [8] = assay: Antibacterial activity against Enterococcus faecalis OG1RF ATCC 47077 assessed as bacterial growth inhibition incubated for 16 hrs by broth microdilution susceptibility test; format: functional
Staphylococcus aureus [9] = assay: Antibiofilm activity against methicillin-resistant Staphylococcus aureus BAA-1707 biofilms assessed as biofilm killing at MBEC measured by CBD assay; format: functional
Staphylococcus aureus [10] = assay: Antibacterial activity against methicillin-resistant Staphylococcus aureus BAA-1707 assessed as bacterial growth inhibition incubated for 16 hrs by broth microdilution susceptibility test; format: functional
How it was run: (§3)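 CLSI broth microdilution with 11 twofold dilutions (0.05–50 μM). About 10^5 cells per well from a log-phase culture. DMSO vehicle up to 0.5% v/v. At least three independent experiments.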

[11] = Dissociation constant, pKa of the compound at 125 uM by UV-vis spectrophotometric analysis; format: physicochemical
How it was run: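 Compound at 125 μM final in phosphate buffers (KH₂PO₄/Na₂HPO₄) in 1:1 water/methanol, pH 4.07–9.66; ammonium hydroxide added for pH above 9.80. UV-vis scans 200–800 nm to find λmax of phenol and phenolate forms. Absorbance at each λmax plotted against pH.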

Staphylococcus aureus [12] = assay: Antibacterial activity against methicillin-resistant Staphylococcus aureus 138 assessed as bacterial growth inhibition; format: functional
Staphylococcus aureus [13] = assay: Antibacterial activity against methicillin-resistant Staphylococcus aureus clinical isolate 1 assessed as bacterial growth inhibition; format: functional
Staphylococcus aureus [14] = assay: Antibacterial activity against methicillin-resistant Staphylococcus aureus BAA-44 assessed as bacterial growth inhibition incubated for 16 hrs by broth microdilution susceptibility test; format: functional
How it was run: (§4)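 CLSI broth microdilution with 11 twofold dilutions (0.05–50 μM). Medium was LB for the staphylococci and BHI for VRE 700221. About 10^5 cells per well from a log-phase culture. […] DMSO vehicle up to 0.5% v/v. At least three independent experiments.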

[15] = Binding affinity to Fe2+ assessed as compound-Fe2+ complex formation by UV-vis spectroscopy
[16] = test system: Staphylococcus epidermidis; assay: Antibiofilm activity against methicillin-resistant Staphylococcus epidermidis ATCC 35984 biofilms assessed as reduction of viable biofilm cells at 3.13 uM measured by CBD assay; format: functional
Erythrocyte = assay: Hemolytic activity against human RBC at 200 uM measured after 1 hr; format: toxicity, cell-based
How it was run: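 2% hRBCs exposed to compound at 200 μM final, added from DMSO stock, for 1 h at 37 °C. Supernatant OD read at 405 nm. Hemolysis normalized between DMSO (0%) and Triton X (100%); three independent experiments.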

Staphylococcus aureus [17] = assay: Antibacterial activity against methicillin-resistant Staphylococcus aureus clinical isolate 2 assessed as bacterial growth inhibition; format: functional
[18] = test system: Staphylococcus epidermidis; assay: Antibiofilm activity against methicillin-resistant Staphylococcus epidermidis ATCC 35984 biofilms assessed as reduction of viable biofilm cells at MBEC measured by CBD assay; format: functional; how it was run: as §1
HeLa = assay: Cytotoxicity against human HeLa cells assessed as reduction in cell viability incubated for 24 hrs by LDH release assay; format: toxicity, cell-based
How it was run: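 HeLa cells in DMEM with 10% FBS, treated at 70–80% confluence with 25, 50 and 100 μM for 24 h. LDH in supernatant measured by 30 min reaction at room temperature, then stop solution and absorbance at 490 nm. Controls: 2% Triton X-100 (maximum), medium only, DMSO vehicle. Three independent experiments.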

[19] = test system: Staphylococcus epidermidis; assay: Bactericidal activity against methicillin-resistant Staphylococcus epidermidis ATCC 35984 planktonic cells assessed as planktonic eradication incubated for 24 hrs followed by incubation for overnight in fresh medium by Calgary biofilm device assay; format: functional
How it was run: (§5)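 Calgary biofilm device. Biofilms grown 24 h at 37 °C in TSB with 0.5% glucose, then challenged 24 h with twofold compound dilutions. 20 μL of challenge medium transferred into fresh TSB with 0.5% glucose and incubated overnight at 37 °C. MBC is the concentration with no visible turbidity. At least three independent experiments.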

Staphylococcus aureus [20] = assay: Bactericidal activity against methicillin-resistant Staphylococcus aureus BAA-1707 planktonic cells assessed as planktonic eradication incubated for 24 hrs followed by incubation for overnight in fresh medium by Calgary biofilm device assay; format: functional; how it was run: as §5
J774 = assay: Cytotoxicity against mouse J774 cells assessed as reduction in cell viability […] by Alamar blue assay; format: toxicity, cell-based
[21] = test system: Mycobacterium tuberculosis; assay: Antibacterial activity against Mycobacterium tuberculosis H37Ra ATCC 25177 assessed as bacterial growth inhibition incubated for 7 days by absorbance based analysis; format: functional; details: H37Ra ATCC 25177, 168 h, time 7 day
How it was run: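 H37Ra grown 2 weeks in Middlebrook 7H9, then diluted to OD600 0.01. Compounds added in twofold dilutions, final 0.024–50 μM, with 0.5% DMSO and streptomycin as positive control. Incubated 7 days at 37 °C. MIC is the lowest concentration with no growth, with OD600 recorded. At least three independent experiments.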

Enterococcus faecium [22] = assay: Antibacterial activity against vancomycin-resistant Enterococcus faecium ATCC 700221 assessed as bacterial growth inhibition incubated for 16 hrs by broth microdilution susceptibility test; format: functional; how it was run: as §4
Enterococcus faecium [23] = assay: Bactericidal activity against methicillin-resistant vancomycin-resistant Enterococcus faecium ATCC 700221 planktonic cells assessed as planktonic eradication incubated for 24 hrs followed by incubation for overnight in fresh medium by Calgary biofilm device assay; format: functional; how it was run: as §5
[24] = test system: Mycobacterium tuberculosis; assay: Antibacterial activity against Mycobacterium tuberculosis CDC1551 assessed as bacterial growth inhibition incubated for 5 days by luminescence based analysis; format: functional; details: CDC1551, 120 h, time 5 day
How it was run: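 Bioluminescent Mtb-lux CDC1551 reporter grown in Middlebrook 7H9 with 0.05% Tween 80, 10% OADC and kanamycin to OD600 0.4–0.8, then diluted to OD600 0.02. Added to twofold drug dilutions (0.003–200 μM). Incubated 5 days at 37 °C, 5% CO2. Luminescence read against 1% DMSO and 10 μM rifampicin controls to give % growth inhibition. MIC taken from a modified Gompertz fit.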

[25] = test system: Staphylococcus epidermidis; assay: Antibiofilm activity against methicillin-resistant Staphylococcus epidermidis ATCC 35984 biofilms assessed as biofilm killing at 3.13 uM measured by CBD assay; format: functional
HepG2 = assay: Cytotoxicity against human HepG2 cells assessed as reduction in cell viability […] by Alamar blue assay; format: toxicity, cell-based
Staphylococcus aureus [26] = assay: Antibacterial activity against methicillin-resistant Staphylococcus aureus 129 assessed as bacterial growth inhibition; format: functional
[27] = test system: Staphylococcus epidermidis; assay: Antibacterial activity against methicillin-resistant Staphylococcus epidermidis ATCC 35984 assessed as bacterial growth inhibition incubated for 16 hrs by broth microdilution susceptibility test; format: functional; how it was run: as §3

`Oc1c(Br)c(Cl)c(Br)c2nc3c(Cl)cc(Cl)cc3nc12` showed an MIC (Staphylococcus aureus [1]) of 0.47 µM (≈ 0.215 µg/mL), an Activity (Staphylococcus aureus [2]) of 3.03 log10CFU and an MBEC (Staphylococcus aureus [3]) of 3.13 µM. The MIC (Staphylococcus aureus [4]) was 0.47 µM (≈ 0.215 µg/mL), the MBEC [5] was 0.3 µM and the MBEC (Enterococcus faecium [6]) was 0.2 µM. For the same molecule, the MBC (Enterococcus faecalis [7]) was 3.13 µM (≈ 1.43 µg/mL), the MIC (Enterococcus faecalis [8]) was 0.3 µM (≈ 0.137 µg/mL) and the Activity (Staphylococcus aureus [9]) was 99.9%. The MIC (Staphylococcus aureus [10]) was 0.59 µM (≈ 0.27 µg/mL), the pKa at 125 µM [11] was 6.07 and the MIC (Staphylococcus aureus [12]) was 0.47 µM (≈ 0.215 µg/mL). The MIC (Staphylococcus aureus [13]) was 0.47 µM (≈ 0.215 µg/mL), the MIC (Staphylococcus aureus [14]) was 0.15 µM (≈ 0.0686 µg/mL) and the Activity [15] was “Active”. The Activity [16] was 5 log10CFU, the Activity (Erythrocyte) was “<= 1%” and the MIC (Staphylococcus aureus [17]) was 0.47 µM (≈ 0.215 µg/mL). For the same molecule, the Activity [18] was 3.18 log10CFU, the IC50 (HeLa) was greater than 100 µM and the MBC [19] was 0.59 µM (≈ 0.27 µg/mL). The MBC (Staphylococcus aureus [20]) was 1.56 µM (≈ 0.713 µg/mL), the IC50 (J774) was greater than 200 µM and the MIC [21] was 6.25 µM (≈ 2.86 µg/mL). It also gave an MIC (Enterococcus faecium [22]) of 0.08 µM (≈ 0.0366 µg/mL), an MBC (Enterococcus faecium [23]) of 0.39 µM (≈ 0.178 µg/mL) and an MIC [24] of 0.8 µM (≈ 0.366 µg/mL). It also gave an Activity [25] of 99.999%, an IC50 (HepG2) greater than 200 µM and an MIC (Staphylococcus aureus [26]) of 0.47 µM (≈ 0.215 µg/mL). For the same molecule, the MIC [27] was no more than 0.05 µM.
